Data: ChEMBL document CHEMBL3822382 (Eur J Med Chem, 2016)
The source made the active and inactive calls. No cut-off for these calls is given here.

Tests used:
A2780cisR [1] = assay: Vascular disrupting activity against human A2780cis cells xenografted in athymic nude mouse assessed as hemorrhage at 100 mg/kg, ip after 24 hrs by hematoxylin and eosin staining based microscopic analysis; assay type: functional, organism-based
Method in brief: (§1)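 Athymic nude mice carried subcutaneous flank xenografts from 8 million cells. A single intraperitoneal dose of 100 mg/kg was given. After 24 h tumors were explanted, fixed in 5% formalin, paraffin-embedded and HE-stained for microscopic examination of vessels, hemorrhage and necrosis.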

HT-29 [2] = assay: Cell cycle arrest in combretastatin A-4 resistant human HT-29 cells assessed as mitotic cells at 100 nM after 24 hrs by propidium iodide/immunostaining method (reference value: 3.1 to 3.2%); assay type: functional
Method in brief: (§2)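 HT-29 cells (200,000/well) were treated 24 h with 100 nM indole, 5 μM CA-4 or DMSO. Cells were trypsinized, fixed in 4% formaldehyde (20 min, RT) and permeabilized in 90% ice-cold methanol (30 min). They were immunostained with anti-phospho-histone H3 (Ser10) (5 μg/mL, 37 °C, 1 h) plus an AlexaFluor-488 secondary, then stained with PI/RNase (30 min, 37 °C). Flow cytometry of 10,000 single cells assigned G1/S/G2/M.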

518A2 = assay: Induction of microtubule disruption in human 518A2 cells at 100 nM incubated for 24 hrs by DAPI staining based immunofluorescence microscopic analysis; assay type: cell-based
Method in brief: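 518A2 cells (25,000/well) on coverslips treated 24 h with 100 nM. Cells fixed in 4% formaldehyde, permeabilized and blocked (Triton X-100/BSA). Stained with mouse anti-alpha-tubulin (37 °C, 1 h) and AlexaFluor-488 secondary; nuclei counterstained with DAPI (1 µg/mL). Imaged by fluorescence microscopy at 400×.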

HT-29 [3] = assay: Induction of cytoskeletal damage in combretastatin A-4 resistant human HT-29 cells xenografted in fertilized white leghorn chicken egg chorioallantoic membrane at 5 nmol after 24 hrs by hematoxylin and eosin staining based stereomicroscopic analysis; assay type: functional, cell-based
Method in brief: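 Pellets of 1×10^6 HT-29 cells in matrigel/serum-free RPMI placed on the CAM of fertilized eggs for 48 h. Then 5 nmol (100 µL of 50 µM in PBS) applied outside a silicon ring around the pellet; DMSO as control. Imaged by stereomicroscopy after 24 h. Micro-xenografts then explanted, formalin-fixed, paraffin-embedded and HE-stained.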

HT-29 [4] = assay: Antivascular activity against in combretastatin A-4 resistant human HT-29 cells xenografted in fertilized white leghorn chicken egg chorioallantoic membrane assessed as blood vessel hemorrhage at 5 nmol after 24 hrs by hematoxylin and eosin staining based stereomicroscopic analysis; assay type: functional, cell-based
Method in brief: (§3)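 Pellets of 1 × 10⁶ HT-29 cells in 10 μL of 1:1 matrigel/serum-free RPMI (gelled 30 min, 37 °C) were placed on the CAM of fertilized eggs and left 48 h. Then 100 μL of a 50 μM PBS dilution (5 nmol) was pipetted outside a silicon ring around the pellet; DMSO served as control. After 24 h, stereomicroscopy was done, and micro-xenografts were explanted, formalin-fixed, paraffin-embedded and HE-stained.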

[5] = Cell cycle arrest in human 518A2 cells assessed as accumulation at G2/M phase at 100 nM after 24 hrs by propidium iodide staining-based flow cytometry (reference value: 26.3%); assay type: functional
HT-29 [6] = assay: Antivascular activity against in combretastatin A-4 resistant human HT-29 cells xenografted in fertilized white leghorn chicken egg chorioallantoic membrane assessed as retraction of tumor cells at 5 nmol after 24 hrs by hematoxylin and eosin staining based stereomicroscopic analysis; assay type: functional, cell-based; method in brief: as §3
HT-29 [7] = assay: Cell cycle arrest in combretastatin A-4 resistant human HT-29 cells assessed as accumulation at S phase at 50 nM after 24 hrs by propidium iodide staining-based flow cytometry (reference value: 13.7 +/- 0.3%); assay type: functional
[8] = Cell cycle arrest in human 518A2 cells assessed as accumulation at G1 phase at 100 nM after 24 hrs by propidium iodide staining-based flow cytometry (reference value: 49.5%); assay type: functional
HT-29 [9] = assay: Cell cycle arrest in combretastatin A-4 resistant human HT-29 cells assessed as accumulation at G1 phase at 100 nM after 24 hrs by propidium iodide staining-based flow cytometry (reference value: 68.1 +/- 0.3%); assay type: functional; method in brief: as §2
HT-29 [10] = assay: Antivascular activity against in combretastatin A-4 resistant human HT-29 cells xenografted in fertilized white leghorn chicken egg chorioallantoic membrane assessed as blood vessel destruction at 5 nmol after 24 hrs by hematoxylin and eosin staining based stereomicroscopic analysis; assay type: functional, cell-based; method in brief: as §3
Gallus gallus = species: Gallus gallus; assay: Cytotoxicity against fertilized white leghorn chicken egg chorioallantoic membrane microtumor model of CA-4 resistant human HT-29 cells assessed as reduction in embryo vitality at 5 nmol after 24 hrs; assay type: organism-based; conditions: ht-29, 24 h
A2780cisR [11] = assay: Vascular disrupting activity against human A2780cis cells xenografted in athymic nude mouse assessed as tumor necrosis at 100 mg/kg, ip after 24 hrs by hematoxylin and eosin staining based microscopic analysis; assay type: functional, organism-based; method in brief: as §1
[12] = Cell cycle arrest in human 518A2 cells assessed as apoptotic index ratio at 100 nM after 24 hrs by propidium iodide staining-based flow cytometry relative to control; assay type: functional
HT-29 [13] = assay: Cell cycle arrest in combretastatin A-4 resistant human HT-29 cells assessed as accumulation at S phase at 100 nM after 24 hrs by propidium iodide staining-based flow cytometry (reference value: 13.7 +/- 0.3%); assay type: functional; method in brief: as §2
HT-29 [14] = assay: Cell cycle arrest in combretastatin A-4 resistant human HT-29 cells assessed as accumulation at G1 phase at 50 nM after 24 hrs by propidium iodide staining-based flow cytometry (reference value: 68.1 +/- 0.3%); assay type: functional
HT-29 [15] = assay: Antivascular activity against in combretastatin A-4 resistant human HT-29 cells xenografted in fertilized white leghorn chicken egg chorioallantoic membrane assessed as loss of cell to cell interaction at 5 nmol after 24 hrs by hematoxylin and eosin staining based stereomicroscopic analysis; assay type: functional; method in brief: as §3
A2780cisR [16] = assay: Antitumor activity against human A2780cis cells xenografted in athymic nude mouse assessed as reduction in tumor growth at 40 mg/kg, ip administered on day 3, 7, 10 and 14; assay type: functional, organism-based
A2780cisR [17] = assay: Vascular disrupting activity against human A2780cis cells xenografted in athymic nude mouse assessed as discoloration of tumor at 100 mg/kg, ip after 24 hrs; assay type: functional, organism-based
Method in brief: (§4)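 Athymic nude mice carried subcutaneous flank xenografts from 8 million cells in PBS. A single intraperitoneal dose of 100 mg/kg was given, and tumor discoloration was photographed 24 h later.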

[18] = Cell cycle arrest in human 518A2 cells assessed as accumulation at S phase at 100 nM after 24 hrs by propidium iodide staining-based flow cytometry (reference value: 20.4%); assay type: functional
1411HP = assay: Vascular disrupting activity against multidrug resistant human 1411HP cells xenografted in athymic nude mouse assessed as discoloration of tumor at 100 mg/kg, ip after 24 hrs; assay type: functional, organism-based; method in brief: as §4
HT-29 [19] = assay: Cell cycle arrest in combretastatin A-4 resistant human HT-29 cells assessed as accumulation at G2 phase at 100 nM after 24 hrs by propidium iodide staining-based flow cytometry (reference value: 15.6 +/- 0.1%); assay type: functional; method in brief: as §2
Sus scrofa = species: Sus scrofa; assay: Decrease in rate of porcine brain alpha/beta tubulin polymerization at 5 uM measured every 20 sec by microplate reader analysis
Chorioallantoic membrane = assay: Antivascular activity in fertilized white leghorn chicken egg chorioallantoic membrane assessed as disruption of preformed blood vessel at 2.5 nmol after 12 hrs by stereomicroscopic analysis; assay type: functional, tissue-based; conditions: Gallus gallus
[20] = Cell cycle arrest in human 518A2 cells assessed as accumulation at subG1 phase at 100 nM after 24 hrs by propidium iodide staining-based flow cytometry (reference value: 3.8%); assay type: functional

In the case of `COc1cc(-c2ncn(C)c2-c2ccc3c(c2)c(Cl)cn3C)cc(Br)c1OC.Cl`, the Activity (A2780cisR [1]) is reported as “Active”, the Activity (HT-29 [2]) is reported as 77.8% and the Activity (518A2) is reported as “Active”. The Activity (HT-29 [3]) was “Active”, the Activity (HT-29 [4]) was “Active” and the Activity [5] was 33.9%. The Activity (HT-29 [6]) was “Active”, the Activity (HT-29 [7]) was 13.5% and the Activity [8] was 41%. For the same molecule, the Activity (HT-29 [9]) was 12%, the Activity (HT-29 [10]) was “Active” and the Activity (Gallus gallus) was “Non-toxic”. The Activity (A2780cisR [11]) was “Active”, the Ratio [12] was 4.4 and the Activity (HT-29 [13]) was 8%. For the same molecule, the Activity (HT-29 [14]) was 43.5%, the Activity (HT-29 [15]) was “Active” and the Activity (A2780cisR [16]) was “Active”. The Activity (A2780cisR [17]) was “Active”, the Activity [18] was 17.8% and the Activity (1411HP) was “Active”. The Activity (HT-29 [19]) was 4.6%, the Activity (Sus scrofa) was “Active” and the Activity (Chorioallantoic membrane) was “Active”. It also gave an Activity [20] of 7.4%.
